Results as given in ChEMBL document CHEMBL3853325, “Identification of Inhibitors for the DEDDh Family of Exonucleases and a Unique Inhibition Mechanism by Crystal Structure Analysis of CRN-4 Bound with 2-Morpholin-4-ylethanesulfonate (MES)” (J Med Chem, 2016).
Active and inactive are the calls of the source. No cut-off for these calls is given here.

What was measured:
[1] = target: T1, Ribonuclease T (Escherichia coli (strain K12)) (UniProt P30014); experiment: (§1) Inhibition of N-terminal His-tagged recombinant Escherichia coli K-12 RNase T exonuclease activity expressed in Escherichia coli BL21-CodonPlus(DE3)-RIPL preincubated for 10 mins followed by [gamma-32P]ATP labelled 11-nucleotide ssDNA substrate addition for 40 mins by PAGE based autoradiography
T1 sequence (whole entry): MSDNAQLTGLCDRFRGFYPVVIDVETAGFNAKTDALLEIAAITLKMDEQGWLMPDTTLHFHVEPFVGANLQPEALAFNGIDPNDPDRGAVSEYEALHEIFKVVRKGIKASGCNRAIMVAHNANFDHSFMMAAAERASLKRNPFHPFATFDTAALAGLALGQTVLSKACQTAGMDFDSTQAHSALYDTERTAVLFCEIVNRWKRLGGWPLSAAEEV

Mammarenavirus lassaense [2] = experiment: Inhibition of Lassa virus N-terminal His-tagged NP exonuclease domain (342 to 569 residues) expressed in Escherichia coli Tuner (DE3) using FAM-labeled 20-nucleotide ssRNA preincubated for 10 mins followed by substrate addition measured after 60 mins by PAGE based […]
In short: (§2)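 Purified NP exonuclease domain (2 μM), alone or with inhibitor, was incubated with 1 μM 5′-FAM-labelled RNA (20-nt ssRNA or stem-loop with 4-nt 3′ overhang). Buffer: 120 mM NaCl, 2 mM MgCl2, 20 mM Tris-HCl pH 7.0, ±10% DMSO, room temperature, 60 min. Products were run on 20% denaturing gels under UV. Cleavage was quantified across inhibitor concentrations to calculate IC50.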

Mammarenavirus lassaense [3] = experiment: (§3) Inhibition of Lassa virus N-terminal His-tagged NP exonuclease domain (342 to 569 residues) expressed in Escherichia coli Tuner (DE3) using 3'-overhang 4-nucleotide stem-loop RNA preincubated for 10 mins followed by substrate addition measured after 60 mins by PAGE based […]; in short: as §2
[4] = target: T2, 3'-5' exonuclease crn-4 (Caenorhabditis elegans) (UniProt Q10905); experiment: (§4) Inhibition of GST-tagged Caenorhabditis elegans CRN-4 exonuclease activity expressed in Escherichia coli BL21 (DE3) pLysS preincubated for 10 mins followed by [gamma-32P]ATP labelled 11-nucleotide ssRNA substrate addition for 30 mins by PAGE based autoradiography
T2 sequence (whole entry): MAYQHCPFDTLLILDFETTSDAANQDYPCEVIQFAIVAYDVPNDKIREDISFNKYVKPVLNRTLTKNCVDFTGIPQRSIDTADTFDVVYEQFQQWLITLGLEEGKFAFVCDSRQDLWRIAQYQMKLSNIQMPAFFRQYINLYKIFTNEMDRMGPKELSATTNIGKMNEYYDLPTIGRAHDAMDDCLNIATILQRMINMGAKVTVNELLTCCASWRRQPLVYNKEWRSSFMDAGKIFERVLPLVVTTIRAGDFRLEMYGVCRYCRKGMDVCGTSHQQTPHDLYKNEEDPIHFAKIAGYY

[5] = as §3; parameters: species or system Mammarenavirus lassaense; in short: as §2
[6] = target: T2, 3'-5' exonuclease crn-4 (Caenorhabditis elegans); experiment: (§5) Inhibition of 5'-[gamma-32P]ATP-labelled 11-nucleotide ssRNA binding to Caenorhabditis elegans GST-tagged CRN-4 expressed in Escherichia coli BL21 (DE3) pLysS at 1 mM preincubated for 10 mins followed by substrate addition measured after 20 mins by TBE gel electrophoresis mobility shift assay
In short: (§6)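 Gel-shift assay. Inhibitor was mixed with protein (CRN-4 or RNase T) for 10 min at room temperature, then 20 nM 5′-32P-labelled 11-nt substrate was added (RNA for CRN-4, DNA for RNase T). Buffer: 50 mM Tris-HCl pH 7.0, 120 mM NaCl, 10 mM EGTA, 40 mM EDTA, ±10% DMSO, 20 min at room temperature. Complexes were resolved on 20% TBE gels and read by phosphorimaging.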

[7] = target: T1, Ribonuclease T (Escherichia coli (strain K12)); experiment: (§7) Inhibition of 5'-[gamma-32P]ATP-labelled 11-nucleotide ssDNA binding to recombinant Escherichia coli K-12 N-terminal His-tagged RNase T expressed in Escherichia coli BL21-CodonPlus(DE3)-RIPL at 1 mM preincubated for 10 mins followed by substrate addition measured after 20 mins by TBE gel electrophoresis mobility shift assay; in short: as §6
Geobacillus phage GBSV1 = experiment: Inhibition of recombinant GST-fused Geobacillus phage GBSV1-NSN expressed in Escherichia coli BL21 (DE3) at 10 mM using RNA/DNA as substrate after 15 mins by spectrophotometry relative to control
[8] = target: Ribonuclease T (Escherichia coli (strain K12)) (UniProt P30014); experiment: as §1; remark: listed apart in the source
[9] = target: Ribonuclease T (Escherichia coli (strain K12)) (UniProt P30014); experiment: as §7; in short: as §6; remark: listed apart in the source
[10] = target: 3'-5' exonuclease crn-4 (Caenorhabditis elegans) (UniProt Q10905); experiment: as §4; remark: listed apart in the source
[11] = target: 3'-5' exonuclease crn-4 (Caenorhabditis elegans) (UniProt Q10905); experiment: as §5; in short: as §6; remark: listed apart in the source

| Compound | INH [1] [mM] | INH (Mammarenavirus lassaense [2]) [mM] | INH (Mammarenavirus lassaense [3]) [mM] | INH [4] [mM] | inhibition (Mammarenavirus lassaense [3]) | IC50 [5] [µM] | inhibition [6] | inhibition [7] | inhibition (Geobacillus phage GBSV1) [%] | INH [8] [mM] | inhibition [9] | INH [10] [mM] | inhibition [11] |
| --- | --- | --- | --- | --- | --- | --- | --- | --- | --- | --- | --- | --- | --- |
| O=C(O)c1ccc(Nc2nc(Cl)nc(Cl)n2)cc1-c1c2ccc(=O)cc-2oc2cc(O)ccc12 | 1 | 1 | 1 | 1 | – | – | – | – | – | – | – | – | – |
| O=C(O)c1cc2cccc([N+](=O)[O-])c2[nH]1 | 1 | 1 | 1 | > 1 | – | – | – | – | – | – | – | – | – |
| O=S(=O)(O)c1cc(O)c2c(O)c(/N=N/c3cccc4ccccc34)c(S(=O)(=O)O)cc2c1 | 0.1 | 0.1 | 0.1 | 0.01 | Dose-dependent effect | 66.2 | Active | – | – | – | – | – | – |
| O=C(O)C1=CC(=C(c2ccc(O)c(C(=O)O)c2)c2ccc(O)c(C(=O)O)c2)C=CC1=O [AURINTRICARBOXYLIC ACID] | 0.01 | 0.01 | 0.01 | 0.1 | Dose-dependent effect | 6.8 | Active | Active | – | – | – | – | – |
| O=C(N[C@H](CC1CCCCC1)C(=O)O)OCC1c2ccccc2-c2ccccc21 | 1 | 1 | 1 | 1 | – | – | Active | – | – | – | – | – | – |
| O=C(O)c1cc(SSc2ccc([N+](=O)[O-])c(C(=O)O)c2)ccc1[N+](=O)[O-] | 0.1 | 1 | 1 | 0.1 | – | – | Active | Active | – | – | – | – | – |
| O=C(O)CC(O)(CC(=O)O)C(=O)O | 1 | 1 | 1 | > 1 | – | – | – | – | 40 | – | – | – | – |
| p-Chloromercuribenzenesulfonate | – | 1 | 1 | – | – | – | – | – | – | 0.01 | Active | 0.01 | Active |
